Experimental data as given in ChEMBL document CHEMBL1122671, “Anticonvulsant activity of some 4-aminobenzamides” (J Med Chem, 1984).

Tests used:
Mus musculus [1] = test: Anticonvulsant activity against scMet (subcutaneous metrazole) induced seizure in mice at 30 min; +++ = Indicates activity at 100 mg/kg.; format: functional, organism-based; design: dose 100 mg/kg
[2] = Protective index (PI) which is defined as the ratio of TD50 to the ED50 (ScMet).; format: functional
In short: (§1)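 Both values come from ip dosing in 30% PEG 400 to male Carworth Farms number-one mice and were derived by the graphical method.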

Mus musculus [3] = test: Anticonvulsant activity against scMet (subcutaneous metrazole) induced seizure in mice at 4 hr; f = No activity at 100 mg/kg.; format: functional, organism-based; design: dose 100 mg/kg
Mus musculus [4] = test: Anticonvulsant activity against MES (maximal electroshock) induced seizure in mice at 30 min; +++ = Activity at 100 mg/kg.; format: functional, organism-based; design: dose 100 mg/kg
In short: (§2)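 Male Carworth Farms number-one mice received the compound ip in 30% polyethylene glycol 400. Doses were 30, 100 and 300 mg/kg, with 600 mg/kg in some cases. Maximal electroshock seizure protection was scored at 30 min and 4 h after dosing. Activity is coded by the lowest effective dose.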

Mus musculus [5] = test: Evaluated for toxicity by using rotarod test in mice at 4 hr; f = No activity at 100 mg/kg.; format: organism-based; design: dose 100 mg/kg; settings: in vivo
In short: (§3)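 Neurotoxicity in male Carworth Farms number-one mice dosed ip in 30% PEG 400 at 30, 100, 300 and sometimes 600 mg/kg, tested 30 min or 4 h later. Mice placed on a 1-in. knurled rod rotating at 6 rpm; toxicity means failure to stay on the rod for 1 min. Scored by the lowest toxic dose; footnotes record loss of righting reflex or lethality.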

[6] = Protective index (PI) which is defined as the ratio of TD50 to the ED50 (MES).; format: functional; in short: as §1
Mus musculus [7] = test: Evaluated for toxicity by using rotarod test at in mice 30 min; +++ = Indicates activity at 100 mg/kg.; format: organism-based; design: dose 100 mg/kg; settings: in vivo, 0.5 h; in short: as §3
[8] = (§4) Evaluation of neurologic deficit by rotarod procedure in mice; format: ADME, organism-based; settings: mouse, in vivo
In short: (§5)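 Male Carworth Farms number-one mice were dosed ip (30% PEG 400 vehicle) and placed on a 1-in. knurled plastic rod rotating at 6 rpm. Neurotoxicity meant failure to stay on the rod for 1 min. TD50 was determined graphically.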

Mus musculus [9] = test: Anticonvulsant activity against MES (maximal electroshock) induced seizure in mice at 4 hr; f = No activity at 100 mg/kg.; format: functional, organism-based; design: dose 100 mg/kg; in short: as §2
Mus musculus [10] = species: Mus musculus; test: as §4; format: functional; in short: as §5
Mus musculus [11] = test: Anticonvulsant activity against MES (maximal electroshock) induced seizure in mice at 30 min; + indicates activity at 600 mg/kg.; format: functional, organism-based; design: dose 600 mg/kg
In short: (§6)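 Male Carworth Farms number-one mice; compounds in 30% polyethylene glycol 400, given ip at 30, 100 and 300 mg/kg, some also at 600 mg/kg. Maximal electroshock challenge at 30 min or 4 h after dosing. Scored by the lowest dose giving protection (++++ 30, +++ 100, ++ 300, + 600 mg/kg; - none at 600).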

Mus musculus [12] = test: Anticonvulsant activity against scMet (subcutaneous metrazole) induced seizure in mice at 30 min; + indicates activity at 600 mg/kg.; format: functional, organism-based; design: dose 600 mg/kg
In short: (§7)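 Male Carworth Farms number-one mice dosed ip (30% PEG 400) at 30, 100, 300 and in some cases 600 mg/kg. Pentylenetetrazole 85 mg/kg given sc as a 0.5% solution in the posterior midline, at 30 min or 4 h. Protection means no clonic spasm of at least 5 s within 30 min. Scored by the lowest protective dose.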

Mus musculus [13] = test: Evaluated for toxicity by using rotarod test at in mice 30 min; - indicates no activity at 600 mg/kg.; format: organism-based; design: dose 600 mg/kg; settings: in vivo, 0.5 h; in short: as §3
Mus musculus [14] = test: Anticonvulsant activity against scMet (subcutaneous metrazole) induced seizure in mice at 4 hr; - indicates no activity at 600 mg/kg.; format: functional, organism-based; design: dose 600 mg/kg; in short: as §7
Mus musculus [15] = test: Anticonvulsant activity against MES (maximal electroshock) induced seizure in mice at 4 hr; + indicates activity at 600 mg/kg.; format: functional, organism-based; design: dose 600 mg/kg; in short: as §6
Mus musculus [16] = test: Evaluated for toxicity by using rotarod test in mice at 4 hr; - indicates no activity at 600 mg/kg.; format: organism-based; design: dose 600 mg/kg; settings: in vivo; in short: as §3
Mus musculus [17] = test: Evaluated for toxicity by using rotarod test at in mice 30 min; + = Activity at 600 mg/kg.; format: organism-based; design: dose 600 mg/kg; settings: in vivo, 0.5 h; in short: as §3
Mus musculus [18] = test: Anticonvulsant activity against MES (maximal electroshock) induced seizure in mice at 30 min; ++ = Activity at 300 mg/kg.; format: functional, organism-based; design: dose 300 mg/kg; in short: as §2
Mus musculus [19] = test: Evaluated for toxicity by using rotarod test in mice at 4 hr; + = Activity at 600 mg/kg.; format: organism-based; design: dose 600 mg/kg; settings: in vivo; in short: as §3
Mus musculus [20] = test: Anticonvulsant activity against scMet (subcutaneous metrazole) induced seizure in mice at 30 min; ++ = Activity at 300 mg/kg.; format: functional, organism-based; design: dose 300 mg/kg
Mus musculus [21] = test: Anticonvulsant activity against MES (maximal electroshock) induced seizure in mice at 4 hr; ++ = Activity at 300 mg/kg.; format: functional, organism-based; design: dose 300 mg/kg; in short: as §2
Mus musculus [22] = test: Anticonvulsant activity against scMet (subcutaneous metrazole) induced seizure in mice at 4 hr; + = Activity at 600 mg/kg.; format: functional, organism-based; design: dose 600 mg/kg
Mus musculus [23] = test: Anticonvulsant activity against scMet (subcutaneous metrazole) induced seizure in mice at 30 min; + = Activity at 600 mg/kg.; format: functional, organism-based; design: dose 600 mg/kg
Mus musculus [24] = test: Evaluated for toxicity by using rotarod test in mice at 30 min; + = Activity at 600 mg/kg.; format: organism-based; design: dose 600 mg/kg; settings: in vivo, 0.5 h; in short: as §3
Mus musculus [25] = test: Anticonvulsant activity against scMet (subcutaneous metrazole) induced seizure in mice at 30 min; +++ indicates activity at 100 mg/kg.; format: functional, organism-based; design: dose 100 mg/kg
Mus musculus [26] = test: Anticonvulsant activity against MES (maximal electroshock) induced seizure in mice at 4 hr; +++ indicates activity at 100 mg/kg.; format: functional, organism-based; design: dose 100 mg/kg; in short: as §2
Mus musculus [27] = test: Anticonvulsant activity against scMet (subcutaneous metrazole) induced seizure in mice at 4 hr; ++ indicates activity at 300 mg/kg.; format: functional, organism-based; design: dose 300 mg/kg
Mus musculus [28] = test: Evaluated for toxicity by using rotarod test in mice at 4 hr; ++ indicates activity at 300 mg/kg.; format: organism-based; design: dose 300 mg/kg; settings: in vivo; in short: as §3
Mus musculus [29] = test: Evaluated for toxicity by using rotarod test at in mice 30 min; ++ indicates activity at 300 mg/kg.; format: organism-based; design: dose 300 mg/kg; settings: in vivo, 0.5 h; in short: as §3
Mus musculus [30] = test: Anticonvulsant activity against MES (maximal electroshock) induced seizure at dose 600 mg/kg in mice at 4 hr; - = No activity at 600 mg/kg.; format: functional, organism-based; in short: as §2
Mus musculus [31] = test: Evaluated for toxicity by using rotarod test in mice at 4 hr; - = No activity at 600 mg/kg.; format: organism-based; design: dose 600 mg/kg; settings: in vivo; in short: as §3
Mus musculus [32] = test: Anticonvulsant activity against MES (maximal electroshock) induced seizure at dose 600 mg/kg in mice at 30 min; - = No activity at 600 mg/kg.; format: functional, organism-based; in short: as §2
Mus musculus [33] = test: Evaluated for toxicity by using rotarod test at dose 600 mg/kg in mice 30 min; - = No activity at 600 mg/kg.; format: organism-based; settings: in vivo, 0.5 h; in short: as §3
Mus musculus [34] = test: Anticonvulsant activity against scMet (subcutaneous metrazole) induced seizure at dose 600 mg/kg in mice at 4 hr; - = No activity at 600 mg/kg.; format: functional, organism-based
Mus musculus [35] = test: Anticonvulsant activity against scMet (subcutaneous metrazole) induced seizure at dose 300 mg/kg in mice at 30 min; ++ = Activity at 300 mg/kg.; format: functional, organism-based

Question: What does the source list for `CCCCCNC(=O)c1ccc(N)cc1`?
Answer: Activity (Mus musculus [1]): Activity at 100 mg/kg; PI [2]: 1.2; Activity (Mus musculus [3]): No activity; Activity (Mus musculus [4]): Activity at 100 mg/kg; Toxicity (Mus musculus [5]): No activity; PI [6]: 1.6; Toxicity (Mus musculus [7]): activity at 100 mg/kg; TD50 [8]: 68.5 mg/kg; Activity (Mus musculus [9]): No activity

Question: Which TD50 (Mus musculus [10]) does the source give for `CCC1(c2ccccc2)C(=O)NC(=O)NC1=O` [PHENOBARBITAL] here?
Answer: 69 mg/kg

Question: For `CC(Cc1ccccc1)NC(=O)c1ccc(N)cc1` (configuration not stated), which Activity (Mus musculus [11]) is on record?
Answer: activity at 600 mg/kg

Question: And the Activity (Mus musculus [12])?
Answer: activity at 600 mg/kg

Question: What about the Toxicity (Mus musculus [13]) of the same compound?
Answer: Not toxic

Question: And the Activity (Mus musculus [14])?
Answer: Not toxic

Question: What about the Activity (Mus musculus [15]) of the same compound?
Answer: activity at 600 mg/kg

Question: What about the Toxicity (Mus musculus [16]) of the same compound?
Answer: Not toxic

Question: Which results are given for `Nc1ccc(C(=O)NCCc2ccccc2)cc1`?
Answer: Toxicity (Mus musculus [17]): Activity at 600 mg/kg; Activity (Mus musculus [18]): Activity at 300 mg/kg; Toxicity (Mus musculus [19]): Activity at 600 mg/kg; Activity (Mus musculus [20]): Activity at 300 mg/kg; Activity (Mus musculus [21]): Activity at 300 mg/kg; Activity (Mus musculus [22]): Activity at 300 mg/kg

Question: Which Activity (Mus musculus [23]) does the source give for `CCNC(=O)c1ccc(N)cc1` here?
Answer: Activity at 100 mg/kg

Question: What about the Toxicity (Mus musculus [24]) of the same compound?
Answer: Activity at 600 mg/kg

Question: And the Activity (Mus musculus [4])?
Answer: Activity at 100 mg/kg

Question: And the Toxicity (Mus musculus [19])?
Answer: Activity at 600 mg/kg

Question: What about the Activity (Mus musculus [21]) of the same compound?
Answer: Activity at 100 mg/kg

Question: What about the Activity (Mus musculus [22]) of the same compound?
Answer: Activity at 100 mg/kg

Question: For `CC(NC(=O)c1ccc(N)cc1)c1ccccc1` (configuration not stated), which Activity (Mus musculus [25]) is on record?
Answer: activity at 100 mg/kg

Question: And the Activity (Mus musculus [26])?
Answer: activity at 100 mg/kg

Question: What about the Activity (Mus musculus [27]) of the same compound?
Answer: activity at 100 mg/kg

Question: What about the PI [2] of the same compound?
Answer: 4.1

Question: And the TD50 (Mus musculus [10])?
Answer: 171 mg/kg

Question: And the Toxicity (Mus musculus [28])?
Answer: activity at 300 mg/kg

Question: What about the Toxicity (Mus musculus [29]) of the same compound?
Answer: activity at 300 mg/kg

Question: What about the PI [6] of the same compound?
Answer: 9.5

Question: For `NC(=O)c1ccc(N)cc1`, which Activity (Mus musculus [30]) is on record?
Answer: Not toxic

Question: And the Toxicity (Mus musculus [31])?
Answer: Not toxic

Question: And the Activity (Mus musculus [32])?
Answer: Not toxic

Question: What about the Toxicity (Mus musculus [33]) of the same compound?
Answer: Not toxic

Question: What about the Activity (Mus musculus [34]) of the same compound?
Answer: Not toxic

Question: What about the Activity (Mus musculus [35]) of the same compound?
Answer: Activity at 300 mg/kg
